Source: PubChem (several laboratories)
Sampled rows, rich in hits. Any-hit rate of the full collection: about 2.4%.
aDG glyco act – increases alpha dystroglycan glycosylation. activation, % at 10 µM. AID 624168. Pro5-aDG cells, alpha-DG glycosylation AlphaScreen (IIH6); 0% Pro5, 100% B10-LARGE cell signal. 360,000 tested, 0.22% active;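 active means activation of at least 8% versus controls, or a plate z-score of at least 8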;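 further: Pro5 are CHO cells carrying HIG-tagged alpha-DG that lacks glycosylation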
TbMetRS inhib – Trypanosoma brucei MetRS inhibition; purified T. brucei MetRS, ATP depletion, Kinase-Glo luminescence; inhibition, % at 11.9 µM; 360,000 tested, 0.4% active;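 active means inhibition above a per-plate cutoff of the control wells' mean inhibition plus 3 SD, cut at about 5.5% in these data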;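 further: 0% = DMSO wells median and 100% = median of wells with control inhibitor compound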
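Assay system: T. brucei methionyl-tRNA synthetase, purified | Medium: HEPES buffer with MgCl2, KCl, DTT, spermine, BSA, pyrophosphatase | Compound: 11.9 µM single point | Incubation: 15 min enzyme-compound preincubation, 2 h reaction, 10 min detection, 25 °C | Measured by: Kinase-Glo luciferase luminescence reporting remaining unconsumed ATP | Measure: % inhibition normalized to control-well medians | Replication: Singlicate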
NTR1 ag – NTR1 (human) agonism; NTR1-U2OS beta-arrestin-GFP spot imaging, agonist mode; activation, % at 20 µM; 330,000 tested, 0.17% active; AID 493036;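 active means activation at or above 40% of the spot to cytoplasm intensity ratio, with at least 20 cells analyzed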;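 further: 0% = DMSO without peptide and 100% = 100 nM NTR1 peptide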
Target sequence (P30989 whole entry, looked up): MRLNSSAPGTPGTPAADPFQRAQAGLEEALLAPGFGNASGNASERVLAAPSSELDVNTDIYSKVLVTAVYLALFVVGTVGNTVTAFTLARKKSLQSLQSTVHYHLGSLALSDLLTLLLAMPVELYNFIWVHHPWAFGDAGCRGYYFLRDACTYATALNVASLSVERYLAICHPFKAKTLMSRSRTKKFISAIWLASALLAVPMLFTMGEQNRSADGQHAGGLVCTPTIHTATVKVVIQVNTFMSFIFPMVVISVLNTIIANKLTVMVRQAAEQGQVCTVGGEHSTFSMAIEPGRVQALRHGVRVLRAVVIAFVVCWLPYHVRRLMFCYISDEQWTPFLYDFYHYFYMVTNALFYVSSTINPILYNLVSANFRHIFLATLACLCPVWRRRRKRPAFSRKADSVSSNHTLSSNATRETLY
MC4R barr agon – activates human MC4R beta-arrestin recruitment. P32245. U2OS MC4R beta-arrestin complementation, luminescence; percent of melanotan II response, DMSO zero. activation, % at 8.9 µM. 360,000 tested, 0.98% active. AID 540308;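 active means activation above a per-plate cutoff, the mean activation of sample wells on that plate plus 3 SD, cut at about 8% in these data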
H9c2 TAG inh – triacylglycerol accumulation inhibition. AID 651582. 230,000 tested, 0.66% active. H9c2 cells, Nile Red lipid (TAG) fluorescence; cells loaded with 200 µM oleic acid. inhibition, % at 12.5 µM;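 active means pattern-corrected inhibition of lipid staining of at least 50% with the nuclear-stain viability signal not falling by more than 50%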;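 further: 0% = DMSO wells and 100% = triacsin C control wells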
MC4R antagonist – antagonists of human melanocortin 4 receptor (MC4R); P32245; MC4R-expressing cells, MTII-stimulated cAMP, LANCE TR-FRET; inhibition, % at 6.5 µM; 360,000 tested, 0.48% active;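 active means inhibition above its plate's cutoff, the mean of tested wells on that plate plus 3 SD, cut at about 29% in these data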;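 further: 0% = Melanotan II alone and 100% = Melanotan II plus saturating MCL0020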
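Test system: U2OS cells stably expressing human melanocortin 4 receptor (MC4R); also added: Melanotan II challenge; compound: 6.5 µM single dose; timing: 30-min compound preincubation, 1-h Melanotan II challenge, 1-h detection, room temperature; signal: Eu-cAMP/anti-cAMP TR-FRET, emission 671 nm; repeats: one well per compound, no replicates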
aDG glyco conf – alpha-DG glycosylation activation, confirmation; shares compounds with aDG glyco act; Pro5-aDG cells, IIH6 AlphaLISA; scaled to LARGE-overexpressing B10 cells as 100%; activation, % at 10 µM (by protocol); 600 tested, 17% active; AID 651671;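 active means activation of at least 7% in one or more replicates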;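 further: cells exposed to compound for two days before detection; 0% = DMSO-treated Pro5 cells and 100% = DMSO-treated B10-LARGE cells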
Tb MetRS conf – confirmation of Trypanosoma brucei MetRS inhibitors; 1,400 tested, 93% active; shares compounds with TbMetRS inhib; inhibition, % at 11.9 µM; T. brucei MetRS enzyme, luminescence (ATP depletion); in the data active means inhibition above about 7%
Jurkat cytotox – counter-screen for T. brucei MetRS inhibitors: Jurkat cell cytotoxicity; shares compounds with TbMetRS inhib; Jurkat cells viability, ATP luminescence; inhibition, % at 8.3 µM; 1,400 tested, 12% active; in the data active means inhibition above about 15%;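 further: 0% = vehicle and 100% = reference inhibitor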
Tb MetRS inh FP – orthogonal test for Trypanosoma brucei MetRS inhibitors; inhibition, % at 11.9 µM; shares compounds with TbMetRS inhib; 1,400 tested, 44% active; purified T. brucei MetRS, fluorescence polarization; in the data active means inhibition above about 17%;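 further: 0% = vehicle wells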
H9c2 TAG conf – confirmation of triacylglycerol accumulation inhibitors; shares compounds with H9c2 TAG inh; H9c2 lipid accumulation, Nile Red fluorescence; cells loaded with 200 µM oleic acid; inhibition, % at 12.5 µM; 990 tested, 71% active; AID 651629;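 active means mean inhibition across replicates of 40% or more; inactive means mean inhibition below 40%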;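 further: plate controls were DMSO only wells for no effect and Triacsin C treated wells for full effect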
Active calls of the source: *; . = not tested or not shown.

SMILES | aDG glyco act | TbMetRS inhib | NTR1 ag | MC4R barr agon | H9c2 TAG inh | MC4R antagonist | aDG glyco conf | others
CCN1CCc2c(sc(NC(=O)c3ccc(S(=O)(=O)N4CCCCCC4)cc3)c2C(=O)NC)C1 | 26* | 0 | 1 | -1 | 4 | 10 | 0
O=C(CCl)Nc1ccc(N=Nc2ccccc2)cc1 | 0 | 0 | . | -2 | . | 27 | .
COc1ccccc1CCC(=O)OCC(=O)c1c(N)n(CC(C)C)c(=O)n(C)c1=O | 6.5* | 0 | 3 | 3 | -12 | 2 | -1
Cc1ccc(S(=O)(=O)N(C)C)cc1NC(=O)COC(=O)Cc1ccccc1F | 11* | 0 | -1 | -1 | 8 | 12 | 0
Cc1nnc(N2CCCC(C(=O)Nc3cc(F)ccc3F)C2)c2nn(-c3ccccc3)c(C)c12 (configuration not stated) | 1 | 0 | 35 | 2 | . | 24 | .
COc1ncnc2c1ncn2CCCNCC(c1ccccc1)c1ccccc1 | 0 | -1 | . | 0 | -4 | 2 | .
O=C(Cn1cnc2ccccc21)Nc1ccc(F)c(F)c1 | 0 | 17* | 0 | -2 | -3 | -7 | . | Tb MetRS conf=30*;Jurkat cytotox=2;Tb MetRS inh FP=12
C[C@H]1CN([C@@H](C)CO)C(=O)CCCn2cc(nn2)CO[C@@H]1CN(C)C(=O)NC1CCCCC1 | 0 | -1 | . | . | . | . | .
Cc1ccccc1C(=O)N1CCC1(C)C(=O)NC(C)C (configuration not stated) | 0 | 0 | . | 1 | -5 | 12 | .
CC(C)(C)NC(=O)C1C(c2ccc(C(F)(F)F)cc2)=Nc2ccccc2N1C(=O)c1cccc2ccccc12 (configuration not stated) | 0 | 0 | . | . | . | . | .
Cc1ccc(-n2nc(C(=O)c3ccccc3)n3c(=O)c(Cc4ccccc4)nnc23)cc1 | -1 | 0 | 13 | 0 | . | 7 | .
CC(C)NC(=O)C1(C)CN(S(C)(=O)=O)CC(=O)N1C1CCCCCC1 (configuration not stated) | 0 | -1 | . | . | . | . | .
COc1ccc(CN2C[C@@H](CO)O[C@@H](n3cnc4c(NCCN(C)C)ncnc43)C2)cc1 | 0 | 0 | . | -1 | 10 | 4 | .
CC(C)N1CCc2c(sc(NC(=O)C3CCCCC3)c2C(N)=O)C1 | 8.2* | -1 | 2 | 0 | 15 | 9 | -1
C=CCNC(=S)NNC(=O)c1ccc(=O)n(Cc2ccc(Cl)cc2Cl)c1 | 0 | 34* | 1 | -2 | 4 | 1 | . | Tb MetRS conf=44*;Jurkat cytotox=6;Tb MetRS inh FP=32*
CNc1cc(-c2cccc(OC)c2F)nc2ccnn12 | 1 | 0 | . | 0 | 2 | -1 | .
CC1Sc2ccc(C(=O)NCc3ccccn3)cc2NC1=O (configuration not stated) | 5.5* | 0 | 0 | 0 | 21 | -7 | 1
CCOC(=O)CNC(=O)CSc1ccc(-c2nc3ccccc3[nH]2)cn1 | 0 | 9.1* | 1 | -1 | . | 4 | . | Tb MetRS conf=28*;Jurkat cytotox=6;Tb MetRS inh FP=10
CCOC(=O)c1ccc(N2C(=O)c3n[nH]c(C)c3C2c2ccccc2)cc1 (configuration not stated) | 28* | -2 | 2 | -2 | 12 | 9 | -1
